≈ marks a conversion by molar mass, not a printed value.

Holding throughout (type): functional
The subject of one assay is Escherichia coli. Description: Antimicrobial activity against Escherichia coli after 24 hrs […]. The procedure, abridged:
(§1)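 Broth microdilution MIC. Bacteria were grown in Luria broth (1% tryptone, 0.5% yeast extract, 0.5% NaCl, pH 7.2) at 37 °C for 24 h. Mid-log cultures were read at OD540 and diluted to OD 0.004 (5 × 10⁵ CFU/mL) before inoculation. Compounds in DMSO were given as eleven twofold serial dilutions, and plates were incubated at 37 °C for 24 h. MIC was the lowest concentration with no visible growth by turbidity. Cefixime, amoxicillin and vancomycin were the positive controls.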

The test system of the next assay is Pseudomonas aeruginosa. Description: Antimicrobial activity against Pseudomonas aeruginosa after 24 hrs […]. A digest of the protocol: as §1
For orientation: ELISA stands for enzyme-linked immunosorbent assay.

The subject of the next assay is Klebsiella aerogenes. As to the kind of experiment: Antimicrobial activity against Enterobacter aerogenes after 24 hrs […]. A digest of the protocol: as §1
A further assay has as its system Staphylococcus aureus. As to the kind of experiment: Antimicrobial activity against Staphylococcus aureus after 24 hrs […]. A digest of the protocol: as §1
In a further assay the test system is Enterococcus faecalis. Description: Antimicrobial activity against Enterococcus faecalis after 24 hrs […]. A digest of the protocol:
as §1

The subject of a further assay is Priestia megaterium. As to the kind of experiment: Antimicrobial activity against Bacillus megaterium after 24 hrs […]. The procedure, abridged: as §1

The term MIC denotes the lowest concentration found to suppress growth. Lower therefore signals a more susceptible organism. As to `O=[N+]([O-])c1ccc2nc(-c3ccc4nc(-c5ccc(Br)cc5)c(Nc5ccccc5)n4c3)[nH]c2c1`, the MIC turned out to be 11.3 µg/mL (≈ 21.5 µM) with Escherichia coli; 14.5 µg/mL (≈ 27.6 µM) against Pseudomonas aeruginosa; 12.8 µg/mL (≈ 24.5 µM) in the assay on Klebsiella aerogenes; 10.3 µg/mL (≈ 19.6 µM) against Staphylococcus aureus; 13.4 µg/mL (≈ 25.4 µM) in the assay with Enterococcus faecalis; 17.5 µg/mL (≈ 33.4 µM) in the assay on Priestia megaterium.
Consider `Cc1ccc(-c2nc3ccc(-c4nc5ccc(Oc6ccccc6)cc5[nH]4)cn3c2Nc2ccccc2)cc1`, for which the MIC with Escherichia coli stood at 34.8 µg/mL (≈ 68.5 µM); in the assay on Pseudomonas aeruginosa, 45.4 µg/mL (≈ 89.5 µM); against Klebsiella aerogenes, 57.3 µg/mL (≈ 113 µM); against Staphylococcus aureus it was 54.9 µg/mL (≈ 108 µM); in the assay on Enterococcus faecalis, 46.5 µg/mL (≈ 91.6 µM); against Priestia megaterium, 65.5 µg/mL (≈ 129 µM).
For the molecule `Cc1ccc(-c2nc3ccc(-c4nc5ccc(Br)cc5[nH]4)cn3c2Nc2ccccc2)cc1`, the MIC against Escherichia coli was determined as 3.18 µg/mL (≈ 6.43 µM); in the assay on Pseudomonas aeruginosa, 5.22 µg/mL (≈ 10.6 µM); with Klebsiella aerogenes it was 7.15 µg/mL (≈ 14.5 µM); with Staphylococcus aureus, 5.11 µg/mL (≈ 10.3 µM); against Enterococcus faecalis, 6.28 µg/mL (≈ 12.7 µM); against Priestia megaterium it was 14 µg/mL (≈ 28.2 µM).
With `Fc1ccc2nc(-c3ccc4nc(-c5ccc(Br)cc5)c(Nc5ccccc5)n4c3)[nH]c2c1`, the MIC in the assay on Escherichia coli came to 2.15 µg/mL (≈ 4.31 µM); against Pseudomonas aeruginosa, 3.44 µg/mL (≈ 6.9 µM); in the assay on Klebsiella aerogenes it was 2.05 µg/mL (≈ 4.11 µM); in the assay with Staphylococcus aureus, 1.51 µg/mL (≈ 3.03 µM); against Enterococcus faecalis it was 5.23 µg/mL (≈ 10.5 µM); against Priestia megaterium, 10.2 µg/mL (≈ 20.6 µM).
`Fc1ccc2nc(-c3ccc4nc(-c5ccc(Oc6ccccc6)cc5)c(Nc5ccccc5)n4c3)[nH]c2c1`: the MIC was determined as 10.7 µg/mL (≈ 20.9 µM) against Escherichia coli; 12.4 µg/mL (≈ 24.3 µM) with Pseudomonas aeruginosa; 11.5 µg/mL (≈ 22.6 µM) against Klebsiella aerogenes; 12.1 µg/mL (≈ 23.7 µM) against Staphylococcus aureus; 15.3 µg/mL (≈ 29.9 µM) in the assay with Enterococcus faecalis; 21.6 µg/mL (≈ 42.2 µM) with Priestia megaterium.
For `Brc1ccc(-c2nc3ccc(-c4nc5ccc(Oc6ccccc6)cc5[nH]4)cn3c2Nc2ccccc2)cc1`, the MIC with Escherichia coli came to 31.8 µg/mL (≈ 55.6 µM); against Pseudomonas aeruginosa, 41.1 µg/mL (≈ 71.8 µM); in the assay with Klebsiella aerogenes, 58.5 µg/mL (≈ 102 µM); in the assay with Staphylococcus aureus it was 56.2 µg/mL (≈ 98.1 µM); in the assay on Enterococcus faecalis, 44.7 µg/mL (≈ 78.1 µM); against Priestia megaterium, 58.7 µg/mL (≈ 102 µM).
For `Cc1ccc2nc(-c3ccc4nc(-c5ccc(Br)cc5)c(Nc5ccccc5)n4c3)[nH]c2c1`, the MIC in the assay on Escherichia coli was found to be 10.3 µg/mL (≈ 20.9 µM); with Pseudomonas aeruginosa it was 13.4 µg/mL (≈ 27 µM); against Klebsiella aerogenes, 11.8 µg/mL (≈ 23.8 µM); with Staphylococcus aureus it was 9.51 µg/mL (≈ 19.2 µM); against Enterococcus faecalis, 13.6 µg/mL (≈ 27.6 µM); with Priestia megaterium, 18.6 µg/mL (≈ 37.6 µM).
In the case of `Fc1ccc(-c2cnc(-c3ccc4nc(-c5ccc(Br)cc5)c(Nc5ccccc5)n4c3)[nH]2)cc1`, the MIC stood at 1.33 µg/mL (≈ 2.54 µM) against Escherichia coli; 2.12 µg/mL (≈ 4.04 µM) in the assay with Pseudomonas aeruginosa; 1.55 µg/mL (≈ 2.96 µM) with Klebsiella aerogenes; 0.72 µg/mL (≈ 1.37 µM) against Staphylococcus aureus; 3.17 µg/mL (≈ 6.05 µM) against Enterococcus faecalis; 8.34 µg/mL (≈ 15.9 µM) with Priestia megaterium.
For `Brc1ccc(-c2cnc(-c3ccc4nc(-c5ccc(Oc6ccccc6)cc5)c(Nc5ccccc5)n4c3)[nH]2)cc1`, the MIC against Escherichia coli was 12.2 µg/mL (≈ 20.4 µM); against Pseudomonas aeruginosa it was 11.8 µg/mL (≈ 19.7 µM); against Klebsiella aerogenes it was 10.7 µg/mL (≈ 17.9 µM); in the assay on Staphylococcus aureus it was 10.2 µg/mL (≈ 17.1 µM); against Enterococcus faecalis it was 13.7 µg/mL (≈ 22.9 µM); against Priestia megaterium, 19.9 µg/mL (≈ 33.2 µM).
On to `Clc1ccc(-c2cnc(-c3ccc4nc(-c5ccc(Br)cc5)c(Nc5ccccc5)n4c3)[nH]2)cc1`, for which the MIC in the assay on Escherichia coli is 1.42 µg/mL (≈ 2.63 µM); with Pseudomonas aeruginosa, 2.52 µg/mL (≈ 4.66 µM); against Klebsiella aerogenes it was 1.17 µg/mL (≈ 2.16 µM); against Staphylococcus aureus, 0.93 µg/mL (≈ 1.72 µM); in the assay on Enterococcus faecalis, 2.96 µg/mL (≈ 5.47 µM); in the assay on Priestia megaterium it was 9.13 µg/mL (≈ 16.9 µM).
For `Brc1ccc(-c2nc3ccc(-c4ncc(-c5ccc(Oc6ccccc6)cc5)[nH]4)cn3c2Nc2ccccc2)cc1`, the MIC in the assay on Escherichia coli was 33.3 µg/mL (≈ 55.6 µM); against Pseudomonas aeruginosa it was 44.3 µg/mL (≈ 74 µM); against Klebsiella aerogenes, 53.4 µg/mL (≈ 89.2 µM); against Staphylococcus aureus it was 58.4 µg/mL (≈ 97.5 µM); against Enterococcus faecalis it was 39.6 µg/mL (≈ 66.2 µM); against Priestia megaterium, 53.2 µg/mL (≈ 88.8 µM).
Consider `Fc1ccc(-c2nnc(-c3ccc4nc(-c5ccc(Br)cc5)c(Nc5ccccc5)n4c3)o2)cc1`, for which the MIC against Escherichia coli turned out to be 1.11 µg/mL (≈ 2.11 µM); in the assay with Pseudomonas aeruginosa, 2.43 µg/mL (≈ 4.62 µM); with Klebsiella aerogenes, 0.85 µg/mL (≈ 1.61 µM); in the assay on Staphylococcus aureus, 0.51 µg/mL (≈ 0.969 µM); against Enterococcus faecalis, 1.57 µg/mL (≈ 2.98 µM); against Priestia megaterium, 4.97 µg/mL (≈ 9.44 µM).
